Screening data (PubChem BioAssay)
TRPC6 act: mouse TRPC6 channel activation. B-score at 10 µM. Q61143. AID 2550. actives 0.13% (n = 310,000). HEK293-TRPC6 membrane potential dye fluorescence; stronger effect = higher value;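 active means B-score of the integrated fluorescence ratio above library mean plus 3 SD, and starting fluorescence ratio within library mean plus 5 SD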;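 further: higher score means more depolarization so channel activation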
TRPC4 PAM: allosterically enhances the mouse TRPC4 cation channel; Q9QUQ5; actives 0.42% (n = 310,000); B-score at 10 µM; AID 2227; HEK293 TRPC4beta/mu-opioid, DAMGO EC20, Fluo-4 Ca2+ flux; stronger effect = higher value;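 active means B-score of calcium response area above 5 SD of library B-scores, with initial fluorescence ratio within 5 SD of library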;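 further: B-score of integrated fluorescence ratio over time as area under calcium response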
Target sequence (Q9QUQ5 whole entry, looked up): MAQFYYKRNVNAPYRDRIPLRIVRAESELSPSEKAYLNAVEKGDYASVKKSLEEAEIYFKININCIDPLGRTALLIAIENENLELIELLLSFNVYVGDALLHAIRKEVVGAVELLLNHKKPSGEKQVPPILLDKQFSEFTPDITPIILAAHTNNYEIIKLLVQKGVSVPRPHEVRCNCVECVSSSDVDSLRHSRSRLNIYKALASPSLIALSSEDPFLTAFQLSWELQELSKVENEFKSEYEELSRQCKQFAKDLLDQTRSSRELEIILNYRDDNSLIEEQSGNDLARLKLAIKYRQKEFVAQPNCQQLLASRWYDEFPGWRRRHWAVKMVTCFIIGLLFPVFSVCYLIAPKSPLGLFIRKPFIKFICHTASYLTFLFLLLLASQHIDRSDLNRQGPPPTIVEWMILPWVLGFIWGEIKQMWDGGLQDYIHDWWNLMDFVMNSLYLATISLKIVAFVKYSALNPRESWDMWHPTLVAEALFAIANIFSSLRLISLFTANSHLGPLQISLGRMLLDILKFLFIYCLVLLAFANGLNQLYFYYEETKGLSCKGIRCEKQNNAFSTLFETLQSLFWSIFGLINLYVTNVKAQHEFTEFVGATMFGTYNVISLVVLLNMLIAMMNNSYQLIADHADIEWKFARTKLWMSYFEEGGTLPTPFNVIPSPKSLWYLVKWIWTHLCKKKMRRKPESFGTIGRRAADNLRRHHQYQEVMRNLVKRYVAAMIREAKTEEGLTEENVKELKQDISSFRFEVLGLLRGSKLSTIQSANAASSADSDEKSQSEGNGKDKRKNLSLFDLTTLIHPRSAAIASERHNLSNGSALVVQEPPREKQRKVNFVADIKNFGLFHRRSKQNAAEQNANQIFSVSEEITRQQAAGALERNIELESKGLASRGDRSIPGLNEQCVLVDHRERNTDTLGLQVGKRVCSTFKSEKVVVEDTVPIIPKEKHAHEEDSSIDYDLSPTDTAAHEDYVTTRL
TRPC4 agonist: opens the mouse TRPC4 cation channel; HEK293 TRPC4beta/mu-opioid, Fluo4 calcium fluorescence; stronger effect = higher value; B-score at 10 µM; actives 0.49% (n = 310,000);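 active means B-score above 5 SD of library B-scores, and initial fluorescence ratio not above library mean plus 5 SD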;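 further: positive B-score marks a calcium rise read as TRPC4 activation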
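Test system: HEK293 cells stably co-expressing mouse TRPC4beta and mu-opioid receptor | Schedule: Fluo4 dye loading 45 min at room temperature, 110 s recording | Measured by: Kinetic Fluo4 calcium fluorescence, 5 s baseline at 1 Hz | Evaluation: B score of integrated ratio | Controls: Buffer (low) and maximal DAMGO (high)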
TRPC6 inhibitor: inhibitors of mouse TRPC6 channel | HEK293-TRPC6, membrane potential dye, ACh-evoked depolarization; stronger effect = lower value | AID 2553 | actives 1.1% (n = 310,000) | Q61143 | B-score at 10 µM;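 active means B-score under library mean minus 3 SD, initial fluorescence not abnormally high, positive integrated signal ratio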;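 further: B-score derived from integrated fluorescence ratio over the kinetic read; more negative B-score means stronger inhibition of depolarization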
TRPC4 block: blocks the mouse TRPC4 cation channel; HEK293 TRPC4beta/mu-opioid, DAMGO-evoked Fluo4 calcium flux; stronger effect = lower value; Q9QUQ5; B-score at 10 µM; AID 2247; actives 0.39% (n = 300,000);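 active means B-score over 3 SD under the library average, no early fluorescence shift, positive overall ratio signal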
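Assay system: TRPC4beta/mu-opioid receptor HEK293 cell line; compound dosing: single concentration per test compound; detection: Fluo4 Ca2+ flux fluorescence; evaluation: per-well B score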
TRPC4 sel inh 2: second selectivity test of TRPC6 inhibitors: effect on mouse TRPC4 | shares compounds with TRPC6 inhibitor | HEK293 TRPC4/MOR, membrane potential dye fluorescence; channel activated by saturating DAMGO dose | actives 42% (n = 920) | inhibition, % at 10 µM;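 active means compounds whose fluorescence signal differed from control wells by over 3 SD, either direction, in both duplicate plates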
TRPC4 spec: tests whether TRPC6 inhibitors also affect mouse TRPC4; AID 2777; HEK293 TRPC4/mu-opioid, membrane potential fluorescence; activity change, negative = inhibition, % at 10 µM; shares compounds with TRPC6 inhibitor; actives 61% (n = 920);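 active means rise or fall in signal beyond 3 SD of buffer-only wells in both replicate plates, either sign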;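 further: integrated kinetic ratio of fluorescence range over baseline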
HEK293 MPD ctr 2-1: second counter-screen for TRPC6 inhibitors: parental HEK293 cells; actives 31% (n = 920); shares compounds with TRPC6 inhibitor; parental HEK293 membrane potential dye fluorescence; maximal acetylcholine challenge after compound addition; signal change vs control, % at 10 µM; AID 2779;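 active means membrane potential signal moving either way by over 3 SD of the maximum-effect control, in both duplicate plates, meaning non-specific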
HEK293 MPD ctr-1: checks TRPC6 inhibitor effects in parental HEK293 cells; shares compounds with TRPC6 inhibitor; parental HEK293 membrane potential dye fluorescence; membrane potential signal change, % at 10 µM; actives 60% (n = 920); AID 2780;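 active means membrane potential signal shifting up or down by more than 3 SD of buffer-only wells, on both duplicate plates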
HEK293 MPD ctr-2: checks TRPC6 modulator effects in parental HEK293 cells. shares compounds with TRPC6 inhibitor. membrane potential dye fluorescence. actives 51% (n = 2,400). membrane potential signal change, % at 10 µM;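 active means membrane potential signal moves up or down beyond 5 SD from buffer-only wells, on both duplicate plates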
HEK293 MPD ctr 2-2: parental HEK293 nonspecific activity of TRPC6 modulators, second screen; shares compounds with TRPC6 inhibitor; membrane potential dye fluorescence; after compound, maximal acetylcholine stimulation; inhibition, % at 10 µM; actives 14% (n = 2,400);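 active means membrane potential signal drops by more than 5 SD from the mean control signal, in both duplicate plates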;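 further: plate controls were acetylcholine ECmax control wells for no effect and buffer only wells for full effect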
TRPC4/MOR mod: selectivity of TRPC6 modulators against mouse TRPC4 | HEK293 TRPC4/mu-opioid, membrane potential fluorescence | percent change from control (negative = decrease, positive = increase), % at 10 µM | actives 69% (n = 2,400) | shares compounds with TRPC6 inhibitor;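 active means membrane potential signal moved up or down beyond 5 SD of buffer control wells, in both duplicate plates, actives on both sides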;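 further: plate controls were assay buffer wells for no effect and DAMGO maximal-effect wells for full effect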
TRPC4/MOR inh 2: second selectivity test of TRPC6 modulators against mouse TRPC4; actives 55% (n = 2,400); inhibition, % at 10 µM; HEK293 TRPC4/mu-opioid, membrane potential dye fluorescence; stimulated with maximal-effect DAMGO; shares compounds with TRPC6 inhibitor;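 active means drop in membrane potential signal beyond 5 SD of the control wells in both duplicate plates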;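 further: TRPC4 counter screen for TRPC6 hits run under conditions tuned for TRPC6 not TRPC4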
TRPC6 inh conf: mouse TRPC6 inhibitor confirmation; shares compounds with TRPC6 inhibitor; actives 43% (n = 3,300); HEK293-TRPC6, membrane potential dye, ACh-evoked depolarization; inhibition, % at 10 µM;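 active means fluorescence ratio falls more than 5 SD below the full-stimulation control mean, in both duplicate runs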;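 further: integrated fluorescence ratio of peak minus minimum over baseline after agonist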
TRPC6 act conf: mouse TRPC6 activator confirmation. shares compounds with TRPC6 inhibitor. HEK293-TRPC6 membrane potential dye fluorescence, FDSS. activation, % at 10 µM. actives 11% (n = 2,800);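 active means ratio signal rise beyond 5 SD above unstimulated control wells' mean, seen in both duplicate runs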;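 further: plate controls were buffer EC0 wells for no effect and acetylcholine ECmax response for full effect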
* marks the source's active call; other numbers are inactive results. Shown are actives, neighbours in structure and some others; about 2.3% of the full set was active somewhere.

What do the screens show for `CC(C)(C)CC(=O)Nc1nnc(C(F)(F)F)s1`?
TRPC6 act: inactive; TRPC4 PAM: inactive; TRPC4 agonist: inactive; TRPC6 inhibitor: inactive; TRPC4 block: inactive

How did O=C(NCCCN1CCCC1)c1ccc2c(c1)N(Cc1ccccc1F)C(=O)c1ccccc1S2(=O)=O do in these assays?
TRPC6 act: inactive; TRPC4 PAM: inactive; TRPC4 agonist: inactive; TRPC6 inhibitor: inactive; TRPC4 block: inactive

How did C=CCN1C=CC=C/C1=C1\SC(=S)N(C)C1=O do in these assays?
TRPC6 act: inactive; TRPC4 PAM: inactive; TRPC4 agonist: inactive; TRPC6 inhibitor: -5.12*; TRPC4 block: inactive; HEK293 MPD ctr-2: inactive; HEK293 MPD ctr 2-2: inactive; TRPC4/MOR mod: inactive; TRPC4/MOR inh 2: inactive; TRPC6 inh conf: inactive; TRPC6 act conf: inactive

How did C=CCOc1ccc(C(=O)c2ccccc2)c(OCC(=O)NC2(C#N)CCCC2)c1 do in these assays?
TRPC6 act: inactive; TRPC4 PAM: inactive; TRPC4 agonist: inactive; TRPC6 inhibitor: inactive; TRPC4 block: inactive

How did COc1ccccc1Nc1nc(N)nc(CN2CCC(Cc3ccccc3)CC2)n1 do in these assays?
TRPC6 act: inactive; TRPC4 PAM: inactive; TRPC4 agonist: inactive; TRPC6 inhibitor: -6.45*; TRPC4 block: inactive; HEK293 MPD ctr-2: 100.5%*; HEK293 MPD ctr 2-2: inactive; TRPC4/MOR mod: inactive; TRPC4/MOR inh 2: 83.5%*; TRPC6 inh conf: 47.0%*

What do the screens show for `CCCn1ncc(CN2CCC(Cc3cccc(F)c3)(C(=O)OCC)CC2)c1C`?
TRPC6 act: inactive; TRPC4 PAM: inactive; TRPC4 agonist: inactive; TRPC6 inhibitor: inactive; TRPC4 block: inactive

Results for Cc1cc(C)c(S(=O)(=O)Nc2cc(C)on2)c(C)c1 ?
TRPC6 act: inactive; TRPC4 PAM: inactive; TRPC4 agonist: inactive; TRPC6 inhibitor: inactive; TRPC4 block: inactive

How did Cc1cccc(NC2=C(NCCO)C(=O)c3ccccc3C2=O)c1 do in these assays?
TRPC6 act: inactive; TRPC4 PAM: inactive; TRPC4 agonist: inactive; TRPC6 inhibitor: -10.9*; TRPC4 block: inactive; HEK293 MPD ctr-2: -251.5%*; HEK293 MPD ctr 2-2: inactive; TRPC4/MOR mod: -49.5%*; TRPC4/MOR inh 2: 65.5%*; TRPC6 inh conf: 52.5%*; TRPC6 act conf: inactive

How did Fc1ccccc1N1CCN(C2CCN(Cc3c[nH]c4ccccc34)CC2)CC1 do in these assays?
TRPC6 act: inactive; TRPC4 PAM: inactive; TRPC4 agonist: inactive; TRPC6 inhibitor: -5.25*; TRPC4 block: inactive; HEK293 MPD ctr-2: 148.5%*; HEK293 MPD ctr 2-2: inactive; TRPC4/MOR mod: 19.0%*; TRPC4/MOR inh 2: 58.5%*; TRPC6 inh conf: inactive

How did CCCCCCCCn1ccc(=N)cc1 do in these assays?
TRPC6 act: inactive; TRPC4 PAM: inactive; TRPC4 agonist: inactive; TRPC6 inhibitor: inactive; TRPC4 block: inactive

How did CC(C)(C)C(=O)Nc1ccc(S(=O)(=O)N2CCCC2)cc1 do in these assays?
TRPC6 act: inactive; TRPC4 PAM: inactive; TRPC4 agonist: inactive; TRPC6 inhibitor: inactive; TRPC4 block: inactive

What do the screens show for `CCN(CC)c1nc2ccccc2c(N)c1-c1ccccc1`?
TRPC6 act: inactive; TRPC4 PAM: inactive; TRPC4 agonist: inactive; TRPC6 inhibitor: -6.88*; TRPC4 block: -7*; TRPC4 sel inh 2: 41.5%*; TRPC4 spec: 14.4%*; HEK293 MPD ctr 2-1: inactive; HEK293 MPD ctr-1: 9.3%*; TRPC6 inh conf: inactive; TRPC6 act conf: inactive

How did O=C(COc1ccccc1)N1c2ccccc2Sc2ccccc21 do in these assays?
TRPC6 act: inactive; TRPC4 PAM: inactive; TRPC4 agonist: inactive; TRPC6 inhibitor: inactive; TRPC4 block: inactive

How did COc1ccc(CCNC(=O)C2CCCN2S(=O)(=O)c2cccc3nsnc23)cc1OC (stereo not given) do in these assays?
TRPC6 act: inactive; TRPC4 PAM: inactive; TRPC4 agonist: inactive; TRPC6 inhibitor: inactive; TRPC4 block: inactive

Results for CCOc1ccccc1Nc1cc(C)nc2ccc(C)cc12 ?
TRPC6 act: inactive; TRPC4 PAM: inactive; TRPC4 agonist: inactive; TRPC6 inhibitor: -7.7*; TRPC4 block: inactive; TRPC4 sel inh 2: 46.5%*; TRPC4 spec: -12.6%*; HEK293 MPD ctr 2-1: inactive; HEK293 MPD ctr-1: -209.0%*; TRPC6 inh conf: 61.5%*; TRPC6 act conf: inactive

What do the screens show for `CCCc1nc2ccccc2n1CCOC`?
TRPC6 act: inactive; TRPC4 PAM: inactive; TRPC4 agonist: inactive; TRPC6 inhibitor: inactive; TRPC4 block: inactive

How did CSc1nc(-c2ccc(Cl)cc2Cl)[nH]c(=O)c1C#N do in these assays?
TRPC6 act: 13.5*; TRPC4 PAM: inactive; TRPC4 agonist: inactive; TRPC6 inhibitor: inactive; TRPC4 block: inactive; HEK293 MPD ctr-2: inactive; HEK293 MPD ctr 2-2: inactive; TRPC4/MOR mod: 12.0%*; TRPC4/MOR inh 2: inactive; TRPC6 inh conf: inactive; TRPC6 act conf: inactive
